Source: PubChem BioAssay
DAX1 inh-1 = NR0B1 (DAX1) inhibition; P51843; HEK293 Gal4-DAX1 luciferase reporter, luminescence; inhibition, % at 6.75 µM; 0.99% of 340,000 active;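 active means inhibition above the mean over all tested compounds plus 3 SD, cut at about 4.2% in these data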;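 further: 0% = DAX1-transfected cells with DMSO and 100% = empty-vector control cells with DMSO; inhibition shows as a rise in luminescence from relieved DAX1 repression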
Target sequence (P51843 207-470 limits assumed): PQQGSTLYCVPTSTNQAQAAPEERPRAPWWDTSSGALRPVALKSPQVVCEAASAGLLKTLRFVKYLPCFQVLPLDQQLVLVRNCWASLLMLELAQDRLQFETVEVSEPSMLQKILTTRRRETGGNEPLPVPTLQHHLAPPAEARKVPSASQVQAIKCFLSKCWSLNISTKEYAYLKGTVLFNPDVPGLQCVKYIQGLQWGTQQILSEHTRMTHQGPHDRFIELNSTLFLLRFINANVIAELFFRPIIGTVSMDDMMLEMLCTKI
JMJD2C inh = inhibitors of human GASC-1 (JMJD2C) demethylase | Q9H3R0 | GST-JMJD2C(1-420) H3K9me3 demethylation, DELFIA europium | inhibition, % at 2.35 µM | 0.069% of 330,000 active | AID 2099;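 active means more than half of a compound's replicate wells show inhibition beyond 50%, single wells judged on their own value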;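 further: signal counts dimethyl H3K9 product captured on neutravidin plate; 0% = median of DMSO wells and 100% = 0.3 times that DMSO median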
SMARCA2 act = increases SMARCA2 function in MMTV reporter cells; MG213 cells, MMTV-luciferase reporter, dexamethasone, overnight; activation, % at 9.1 µM; 1% of 370,000 active; AID 652017; in the data active means activation above about 7.8%;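 further: 0% = vehicle wells and 100% = reference activator wells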
NR2E3 ag-1 = human photoreceptor-specific nuclear receptor agonism; Q9Y5X4; CHO-S Gal4-NCOR/VP16-NR2E3 two-hybrid, luciferase; 0.35% of 360,000 active; AID 602229; inhibition of corepressor binding, % at 3.98 µM;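 active means inhibition above the mean of all tested compounds plus 3 SD, cut at about 70% in these data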;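 further: 0% = DMSO with NR2E3 transfected cells and 100% = cells lacking NR2E3 construct; higher means lower luciferase signal from less NR2E3 corepressor binding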
DAX1 inh-2 = DAX1 (NR0B1) inhibition, primary screen. inhibition, % at 6.8 µM. HEK293T StAR-luciferase reporter, SF-1/DAX-1 repression relief. AID 652010. 1.1% of 370,000 active;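 active means inhibition above the mean over all tested compounds plus 3 SD, cut at about 3.6% in these data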;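 further: 0% = DAX-1 cells with DMSO and 100% = cells lacking DAX-1 with DMSO; higher inhibition means more luminescence from relief of DAX-1 repression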
NR2E3 ag-2 = NR2E3 (human) agonism | 0.12% of 320,000 active | inhibition of corepressor binding, % at 4.78 µM | AID 2300 | GST-NR2E3/biotin-RetCOR TR-FRET, 1536-well;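 active means percent inhibition above the cutoff of mean plus 3 SD of all tested compounds, set per screening campaign, cut at about 20% in these data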;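 further: 0% = DMSO wells and 100% = biotin wells as full block of FRET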
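Material: NR2E3–RetCOR corepressor complex | Quantity: 1.35 nM GST-tagged NR2E3 final | Schedule: 5 h at 4 °C | Replication: Singlicate compound wells | Reagent: RetCOR corepressor, biotinylated, 7 nM | Controls: Biotin wells as high control, 0.6% DMSO wells as low control | Signal: TR-FRET, Eu(K)-anti-GST donor, streptavidin-D2 acceptor, ex 340, em 617/671 nm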
DAX1 inh confirm = NR0B1 (human) inhibition, confirmation | shares compounds with DAX1 inh-2 | HEK293T StAR-promoter luciferase reporter, SF-1/DAX-1 repression | inhibition, % at 6.8 µM | 87% of 2,400 active;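 active means inhibition above the average of every tested compound plus 3 SD, cut at about 3.8% in these data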;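 further: 0% = DAX-1 cells with DMSO and 100% = no DAX-1 control cells with DMSO; active compounds raise luminescence by relieving repression of the StAR reporter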
SF1 AF2mut Luc = nonselective inhibitor or artifact in SF-1 mutant DAX1 counter-screen; 78% of 2,400 active; inhibition, % at 6.8 µM; shares compounds with DAX1 inh-2; AID 652136; HEK293 StAR-luciferase, SF-1 AF2 mutant, luminescence;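 active means inhibition above the mean of all tested compounds plus 3 SD, cut at about 3% in these data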;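 further: 0% = DAX-1 transfected cells with DMSO and 100% = cells without DAX-1 with DMSO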
Active calls of the source: *; ? = inconclusive; · = no result shown. An excerpt weighted towards active compounds, which were near 3.2% of everything screened.

SMILES	DAX1 inh-1	JMJD2C inh	SMARCA2 act	NR2E3 ag-1	DAX1 inh-2	NR2E3 ag-2	DAX1 inh confirm	SF1 AF2mut Luc
CC1CCc2sc(C(=O)NCC3CCCO3)cc2C1 (stereo not given)	4	·	4	-133	7.2*	·	9.9*	6.5*
O=C(Nc1ccc(Cl)c(Cl)c1)C1CCN(C(=O)c2ccco2)CC1	2	?	-2	-23	-1	-4	·	·
O=C(Cc1ccccc1)Nc1ccc(N2CCCCC2)cc1	2	-2	5	-86	5.1*	1	14*	7.3*
Cc1csc(-c2nc3ccccc3n2C(C(=O)NC(C)(C)C)c2cc3ccccc3o2)c1 (stereo not given)	·	·	6	·	11*	·	6.6*	6.0*
CCOC(=O)c1sc(NC(C)=O)nc1C	0	7	5	11	0	4	·	·
CC(C)C[C@H]1COc2cccc(F)c2S(=O)(=O)N1Cc1cn(CCC2OCCCO2)nn1	·	·	-2	·	-1	·	·	·
CN(c1ccc(O)cc1)c1nc(-c2ccccc2)cs1	2	14	-1	-163	5.0*	1	12*	6.0*
Nc1c(C(=O)Nc2ccc3c(c2)OCCO3)nnn1Cc1ccc(Br)cc1	2	12	5	-74	8.1*	2	12*	8.6*
COc1ccc(NC(=O)C(C)N2c3cccc4cccc(c34)S2(=O)=O)cc1 (stereo not given)	1	6	-1	20	-2	2	·	·
O=C(Nc1cnn(C23CC4CC(CC(C4)C2)C3)c1)c1cnn2cccnc12	0	4	6	-70	5.8*	-4	10*	5.9*
CC(=O)Nc1ccc(S(=O)(=O)Nc2nc3ccccc3nc2N2CCc3ccccc3C2)cc1	1	10	4	-52	3	6	·	·
Cc1cccnc1NC(=O)COc1ccc2oc3c(c2c1)CCCC3	0	-11	1	6	0	2	·	·
O=C(Nc1ccc(Br)cc1Cl)c1ccc2c(=O)n3c(nc2c1)CCC3	1	10	0	-91	5.1*	1	5.2*	2.9*
CCOc1cccc(-c2cnc3cccnn23)c1	·	·	5	-146	6.1*	·	7.1*	5.1*
Cc1ccc2nc(C)/c(=N\O)c(C)nc2c1	-1	1	3	-115	5.3*	4	5.3*	3.2*
O=C(c1cccc(C(F)(F)F)c1)N1CC[C@H]2[C@H](CCCN2Cc2ccccc2)C1	·	·	-1	·	-1	·	·	·
Cn1cnc2cc(NC(=O)c3cccs3)ccc21	5.7*	-5	-1	-109	4.6*	-2	3.8*	3.7*
Cc1cc(NC(=O)Nc2cccc(F)c2)n(-c2ccccc2)n1	·	·	-1	·	-1	·	·	·
COC(=O)c1cc(-c2ccc(Oc3ccccc3)cc2)c(=O)n2c1CCC2	·	·	0	·	-1	·	·	·
Cc1ccccc1NC(=O)N1c2ccccc2CC1C (stereo not given)	-1	-5	0	-2	0	5	·	·
C/C(=N/NC(=O)c1ccoc1C)c1ccc(NC(=O)C2CCCC2)cc1	2	3	2	-100	6.1*	-1	5.3*	4.2*
O=C(Nc1ccc2c(c1)OCCO2)c1cccs1	0	10	4	-103	4.7*	-1	15*	7.6*
CC(C)[C@H](NC(=O)OC(C)(C)C)c1cc(C(=O)N2CCOCC2)c(N)s1	·	·	5	·	6.0*	·	0	-2
COc1cc(C(=O)N/N=C(\C)c2ccc(NC(=O)Cc3ccccc3)cc2)ccc1O	1	-6	3	-49	6.9*	·	6.2*	4.2*
COC(=O)c1cc(C)oc1C	·	·	-2	·	-1	·	·	·
